Measurements: ChEMBL document CHEMBL5058577, “EUbOPEN Chemogenomics Library 2 (Multiplex)” (2022)

System: HEK-293T
Assay: Multiplex assay against HEK293T
Format: toxicity, cell-based
Conditions: human
How it was run: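 Hoechst33342, BioTracker Green Microtubule Cytoskeleton Dye, MitoTracker Red and Annexin V Alexa Fluor 680 were added to live cells at seeding, and imaging on a CQ1 microscope at 37°C and 5% CO2 followed compound addition. Gating by CellPathfinder machine learning separated cells into Hoechst high-intensity objects or normal cells, then normal cells into healthy, pyknosed or fragmented nuclei, then pyknosed cells into mitotic or apoptotic. Per cents of healthy-nucleus cells are reported for the tubulin, mitochondrial-mass and membrane-permeability phenotypes.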

[1] = 12 h, 1 µM, compound concentration 1 uM, replicate 1
[2] = 12 h, 1 µM, compound concentration 1 uM, replicate 2
[3] = 12 h, 10 µM, compound concentration 10 uM, replicate 1
[4] = 12 h, 10 µM, compound concentration 10 uM, replicate 2
[5] = 24 h, 1 µM, compound concentration 1 uM, replicate 1
[6] = 24 h, 1 µM, compound concentration 1 uM, replicate 2
[7] = 24 h, 10 µM, compound concentration 10 uM, replicate 1
[8] = 24 h, 10 µM, compound concentration 10 uM, replicate 2
[9] = 48 h, 1 µM, compound concentration 1 uM, replicate 1
[10] = 48 h, 1 µM, compound concentration 1 uM, replicate 2
[11] = 48 h, 10 µM, compound concentration 10 uM, replicate 1
[12] = 48 h, 10 µM, compound concentration 10 uM, replicate 2

## COC[C@@H](c1ccc(C(F)(F)F)cc1)N1CCN(C2(C)CCN(C(=O)c3c(C)ncnc3C)CC2)C[C@@H]1C.O=C(O)/C=C\C(=O)O [VICRIVIROC MALEATE]
[1]
  Population Apoptotic (%): 46%
  Population Fragmented Nuclei (%): 7%
  Population Healthy Nuclei (%): 80%
  Population Hoechst High Intensity Objects (%): 9%
  Population Membrane Permeable-Phenotype (%): 0%
  Population Mitochondria Different-Phenotype (%): 47%
  Population Mitotic Cells (%): 53%
  Population Normal (%): 90%
  Population Pyknosed Nuclei (%): 12%
  Population Tubulin-Different-Phenotype (%): 27%
  Total Cell Count: 406
[2]
  Population Apoptotic (%): 45%
  Population Hoechst High Intensity Objects (%): 5%
  Population Mitochondria Different-Phenotype (%): 51%
  Population Mitotic Cells (%): 54%
  Population Normal (%): 94%
  Population Pyknosed Nuclei (%): 11%
  Population Tubulin-Different-Phenotype (%): 17%
  Total Cell Count: 387
[3]
  Population Apoptotic (%): 44%
  Population Fragmented Nuclei (%): 6%
  Population Healthy Nuclei (%): 75%
  Population Hoechst High Intensity Objects (%): 8%
  Population Membrane Permeable-Phenotype (%): 0%
  Population Mitochondria Different-Phenotype (%): 63%
  Population Mitotic Cells (%): 55%
  Population Normal (%): 91%
  Population Pyknosed Nuclei (%): 18%
  Population Tubulin-Different-Phenotype (%): 57%
  Total Cell Count: 315
[4]
  Population Apoptotic (%): 62%
  Population Fragmented Nuclei (%): 5%
  Population Healthy Nuclei (%): 72%
  Population Hoechst High Intensity Objects (%): 16%
  Population Mitochondria Different-Phenotype (%): 78%
  Population Mitotic Cells (%): 37%
  Population Normal (%): 83%
  Population Pyknosed Nuclei (%): 21%
  Population Tubulin-Different-Phenotype (%): 51%
  Total Cell Count: 265
[5]
  Population Apoptotic (%): 30%
  Population Fragmented Nuclei (%): 9%
  Population Healthy Nuclei (%): 79%
  Population Hoechst High Intensity Objects (%): 6%
  Population Membrane Permeable-Phenotype (%): 0%
  Population Mitochondria Different-Phenotype (%): 24%
  Population Mitotic Cells (%): 69%
  Population Normal (%): 93%
  Population Pyknosed Nuclei (%): 10%
  Population Tubulin-Different-Phenotype (%): 21%
  Total Cell Count: 564
[6]
  Population Apoptotic (%): 31%
  Population Healthy Nuclei (%): 82%
  Population Hoechst High Intensity Objects (%): 5%
  Population Membrane Permeable-Phenotype (%): 1%
  Population Mitotic Cells (%): 68%
  Population Normal (%): 94%
  Population Pyknosed Nuclei (%): 8%
  Population Tubulin-Different-Phenotype (%): 11%
  Total Cell Count: 515
[7]
  Population Apoptotic (%): 34%
  Population Fragmented Nuclei (%): 6%
  Population Healthy Nuclei (%): 80%
  Population Hoechst High Intensity Objects (%): 6%
  Population Membrane Permeable-Phenotype (%): 0%
  Population Mitochondria Different-Phenotype (%): 53%
  Population Mitotic Cells (%): 66%
  Population Normal (%): 93%
  Population Pyknosed Nuclei (%): 13%
  Population Tubulin-Different-Phenotype (%): 49%
  Total Cell Count: 406
[8]
  Population Apoptotic (%): 60%
  Population Fragmented Nuclei (%): 10%
  Population Healthy Nuclei (%): 77%
  Population Hoechst High Intensity Objects (%): 16%
  Population Mitochondria Different-Phenotype (%): 70%
  Population Mitotic Cells (%): 39%
  Population Normal (%): 83%
  Population Pyknosed Nuclei (%): 12%
  Population Tubulin-Different-Phenotype (%): 39%
  Total Cell Count: 310
[9]
  Population Apoptotic (%): 21%
  Population Fragmented Nuclei (%): 11%
  Population Healthy Nuclei (%): 80%
  Population Hoechst High Intensity Objects (%): 2%
  Population Membrane Permeable-Phenotype (%): 1%
  Population Mitochondria Different-Phenotype (%): 13%
  Population Mitotic Cells (%): 78%
  Population Normal (%): 97%
  Population Pyknosed Nuclei (%): 7%
  Population Tubulin-Different-Phenotype (%): 12%
  Total Cell Count: 930
[10]
  Population Apoptotic (%): 34%
  Population Fragmented Nuclei (%): 13%
  Population Healthy Nuclei (%): 81%
  Population Mitochondria Different-Phenotype (%): 11%
  Population Mitotic Cells (%): 65%
  Population Pyknosed Nuclei (%): 5%
  Population Tubulin-Different-Phenotype (%): 8%
  Total Cell Count: 751
[11]
  Population Apoptotic (%): 38%
  Population Fragmented Nuclei (%): 12%
  Population Healthy Nuclei (%): 75%
  Population Hoechst High Intensity Objects (%): 4%
  Population Membrane Permeable-Phenotype (%): 0%
  Population Mitochondria Different-Phenotype (%): 49%
  Population Mitotic Cells (%): 61%
  Population Normal (%): 95%
  Population Pyknosed Nuclei (%): 11%
  Population Tubulin-Different-Phenotype (%): 35%
  Total Cell Count: 559
[12]
  Population Apoptotic (%): 53%
  Population Fragmented Nuclei (%): 14%
  Population Healthy Nuclei (%): 70%
  Population Hoechst High Intensity Objects (%): 11%
  Population Mitochondria Different-Phenotype (%): 50%
  Population Mitotic Cells (%): 46%
  Population Normal (%): 88%
  Population Pyknosed Nuclei (%): 15%
  Population Tubulin-Different-Phenotype (%): 38%
  Total Cell Count: 394
